Key:
[1] = biological target: T1, Adenosine receptor A2a (Homo sapiens, UniProt P29274); assay: Displacement of [3H]-ZM 241,385 from human A2A adenosine receptor expressed in CHO cell membranes after 60 mins by scintillation counting method
Outline: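 hA2A CHO membranes (50 µg protein/100 µl), 1 nM [3H]-ZM 241385, graded test concentrations, 60 min at 4°C in 50 mM Tris-HCl pH 7.4 with 10 mM MgCl2. Nonspecific: 1 µM ZM 241385.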

[2] = biological target: T1, Adenosine receptor A2a; assay: Displacement of [3H]-ZM 241,385 from human A2A adenosine receptor expressed in CHO cell membranes at 10 uM after 60 mins by scintillation counting method relative to control
Outline: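 Using 1 nM [3H]-ZM 241385 on hA2A CHO membranes, 60 min, 4°C, 50 mM Tris-HCl pH 7.4, 10 mM MgCl2; 1 µM ZM 241385 for nonspecific binding; filtered and counted. Percent inhibition measured at 10 µM compound.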

[3] = biological target: T2, Adenosine receptor A2b (Homo sapiens, UniProt P29275); assay: Antagonist activity at human A2B adenosine receptor assessed as inhibition of NECA-stimulated cAMP level after 30 mins by Alphascreen assay; type: functional
T2 sequence (P29275 whole entry): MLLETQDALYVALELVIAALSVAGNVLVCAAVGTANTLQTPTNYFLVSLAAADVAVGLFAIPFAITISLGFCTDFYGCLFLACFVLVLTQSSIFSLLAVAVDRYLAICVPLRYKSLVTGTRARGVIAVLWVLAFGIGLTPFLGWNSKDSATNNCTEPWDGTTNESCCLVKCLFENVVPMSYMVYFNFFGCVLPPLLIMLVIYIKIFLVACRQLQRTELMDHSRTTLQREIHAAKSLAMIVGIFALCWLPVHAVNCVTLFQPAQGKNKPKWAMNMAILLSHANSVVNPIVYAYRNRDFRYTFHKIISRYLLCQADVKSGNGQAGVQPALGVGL
Outline: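 Cells with compounds and anti-cAMP acceptor beads 30 min, then streptavidin donor beads plus biotinylated cAMP 1 h; AlphaScreen read. IC50 by sigmoid nonlinear regression.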

[4] = biological target: T3, Adenosine receptor A3 (Homo sapiens, UniProt P0DMS8); assay: Displacement of [125I]-ABMECA from human A3 adenosine receptor expressed in CHO cell membranes after 120 mins by scintillation counting method
T3 sequence (P0DMS8 whole entry): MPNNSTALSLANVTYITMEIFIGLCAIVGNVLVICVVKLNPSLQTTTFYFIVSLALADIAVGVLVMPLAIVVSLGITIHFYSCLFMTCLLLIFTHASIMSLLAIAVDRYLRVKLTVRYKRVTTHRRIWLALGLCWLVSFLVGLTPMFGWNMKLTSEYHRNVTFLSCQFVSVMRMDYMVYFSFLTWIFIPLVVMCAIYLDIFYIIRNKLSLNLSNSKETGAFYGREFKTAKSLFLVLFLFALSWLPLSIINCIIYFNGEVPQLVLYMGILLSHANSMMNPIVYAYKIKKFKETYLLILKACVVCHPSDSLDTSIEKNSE

[5] = biological target: T4, Adenosine receptor A2b (Homo sapiens) (UniProt P29275); assay: Antagonist activity at human A2B adenosine receptor assessed as inhibition of NECA-stimulated cAMP level at 10 uM after 30 mins by Alphascreen assay relative to control; type: functional
T4 sequence (whole entry): T2 sequence (P29275 whole entry)

[6] = biological target: T5, Adenosine receptor A1 (Homo sapiens, UniProt P30542); assay: Displacement of [3H]-DPCPX from human A1 adenosine receptor expressed in CHO cell membranes after 90 mins by scintillation counting method
T5 sequence (P30542 whole entry): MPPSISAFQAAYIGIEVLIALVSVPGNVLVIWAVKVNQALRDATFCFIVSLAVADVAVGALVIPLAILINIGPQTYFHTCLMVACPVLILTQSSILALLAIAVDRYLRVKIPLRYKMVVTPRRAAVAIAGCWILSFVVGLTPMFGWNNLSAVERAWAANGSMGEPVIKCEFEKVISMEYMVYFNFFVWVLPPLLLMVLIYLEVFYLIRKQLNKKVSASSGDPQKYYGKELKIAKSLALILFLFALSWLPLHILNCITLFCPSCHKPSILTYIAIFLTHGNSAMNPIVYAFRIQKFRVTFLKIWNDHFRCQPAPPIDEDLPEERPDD
Outline: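 Membranes from CHO cells expressing hA1 (50 µg protein/100 µl) incubated with 1 nM [3H]-DPCPX and varying test concentrations, 25°C, 90 min, 50 mM Tris-HCl pH 7.4. Nonspecific binding with 1 µM DPCPX. Filtration over glass fiber filters, scintillation counting.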

[7] = biological target: T1, Adenosine receptor A2a; assay: Inverse agonist activity at human A2A adenosine receptor expressed in CHO cells assessed as inhibition of basal cAMP level after 30 mins by Alphascreen assay; type: functional, cell-based
Outline: (§1)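 hA2A CHO cells exposed to varied compound concentrations without agonist, measuring decrease of basal cAMP; AlphaScreen detection (30 min acceptor beads, then 1 h donor beads with biotinylated cAMP). IC50 from sigmoid nonlinear fit, Emax efficacy; mean ± SEM.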

[8] = biological target: T1, Adenosine receptor A2a; assay: Antagonist activity at human A2A adenosine receptor expressed in CHO cells assessed as inhibition of CGS21680-stimulated cAMP level after 30 mins by Alphascreen assay; type: functional, cell-based
Outline: (§2)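 Same hA2A CHO cAMP experiment run in presence of CGS 21680 (10 nM); compounds at varied concentrations, AlphaScreen cAMP detection (30 min, then 1 h). IC50 via sigmoid nonlinear regression, Emax efficacy; four experiments in triplicate, mean ± SEM.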

[9] = biological target: T5, Adenosine receptor A1; assay: Antagonist activity at human A1 adenosine receptor expressed in CHO cells assessed as inhibition of CCPA-induced reduction of forskolin-stimulated cAMP level after 30 mins by Alphascreen assay; type: functional, cell-based
Outline: (§3)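 hA1 CHO cells given Forskolin (5 µM) and 1 nM CCPA with varied compound concentrations; AlphaScreen cAMP detection (30 min with acceptor beads, then donor beads/biotinylated cAMP 1 h). IC50 by sigmoid nonlinear regression; Emax as efficacy in reversing CCPA inhibition; mean ± SEM.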

[10] = biological target: T1, Adenosine receptor A2a; assay: Antagonist activity at human A2A adenosine receptor expressed in CHO cells assessed as inhibition of CGS21680-stimulated cAMP level after 30 mins by Alphascreen assay relative to control; type: functional, cell-based; outline: as §2
[11] = biological target: T6, Adenosine receptor A1 (Homo sapiens) (UniProt P30542); assay: Antagonist activity at human A1 adenosine receptor expressed in CHO cells assessed as inhibition of CCPA-induced reduction of forskolin-stimulated cAMP level after 30 mins by Alphascreen assay relative to control; type: functional, cell-based; outline: as §3
T6 sequence (whole entry): T5 sequence (P30542 whole entry)

[12] = biological target: T1, Adenosine receptor A2a; assay: Inverse agonist activity at human A2A adenosine receptor expressed in CHO cells assessed as inhibition of basal cAMP level after 30 mins by Alphascreen assay relative to control; type: functional, cell-based; outline: as §1
[13] = biological target: T6, Adenosine receptor A1 (Homo sapiens); assay: Modulation of human A1 adenosine receptor expressed in CHO cells assessed as forskolin-stimulated cAMP level after 30 mins by Alphascreen assay relative to control; type: functional, cell-based
Outline: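 In hA1 CHO cells, compounds incubated with Forskolin (5 µM) without agonist; cAMP quantified by AlphaScreen (30 min acceptor-bead step, then 1 h donor beads and biotinylated cAMP). Expressed as % of Forskolin-stimulated cAMP (100%); mean ± SEM.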

T1 sequence (P29274 whole entry): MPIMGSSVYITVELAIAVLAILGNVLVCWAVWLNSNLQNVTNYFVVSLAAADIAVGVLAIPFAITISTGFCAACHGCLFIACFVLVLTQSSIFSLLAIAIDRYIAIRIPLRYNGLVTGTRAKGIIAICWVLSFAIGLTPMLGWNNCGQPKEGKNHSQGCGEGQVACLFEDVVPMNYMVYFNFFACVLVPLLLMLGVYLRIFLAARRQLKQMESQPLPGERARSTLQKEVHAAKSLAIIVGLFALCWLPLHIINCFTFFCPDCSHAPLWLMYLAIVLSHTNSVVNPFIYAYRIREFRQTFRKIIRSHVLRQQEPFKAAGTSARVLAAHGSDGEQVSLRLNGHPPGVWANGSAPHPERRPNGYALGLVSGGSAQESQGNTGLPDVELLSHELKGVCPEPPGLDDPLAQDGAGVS

Q: With `Nc1nc(NCc2ccccc2)nc2sc(-c3ccccc3)nc12` as the molecule, how does the Ki [1] read?
A: 116 nM

Q: For `COc1cccc(CNc2nc(N)c3nc(C)sc3n2)c1`, which Ki [1] is on record?
A: 212 nM

Q: What does the source list for `Nc1nc(Nc2ccccc2)nc2sc(-c3ccccc3)nc12`?
A: Ki [1]: > 10000 nM; inhibition [2]: 1%

Q: How did the Ki [1] turn out when `Cc1nc2c(N)nc(NCc3cccs3)nc2s1` was run?
A: 313 nM

Q: For `COc1ccc(CCNc2nc(N)c3nc(-c4ccccc4)sc3n2)cc1`, which Ki [1] is on record?
A: 403 nM

Q: What about the IC50 [3] of the same molecule?
A: > 10000 nM

Q: What about the Ki [4] of the same molecule?
A: 3530 nM

Q: What about the inhibition [5] of the same molecule?
A: 33%

Q: What about the Ki [6] of the same molecule?
A: 485 nM

Q: With `COc1ccccc1CNc1nc(N)c2nc(C)sc2n1` as the molecule, how does the Ki [1] read?
A: 135 nM

Q: With `Nc1nc(NCCc2ccc(O)cc2)nc2sc(-c3ccccc3)nc12` as the molecule, how does the Ki [1] read?
A: 96 nM

Q: And the IC50 [3]?
A: 7520 nM

Q: What about the Ki [4] of the same molecule?
A: 1610 nM

Q: What about the Ki [6] of the same molecule?
A: 242 nM

Q: Which Ki [1] does the source give for `COc1ccccc1CNc1nc(N)c2nc(-c3ccccc3)sc2n1` here?
A: 4.72 nM

Q: And the IC50 [7]?
A: 5.34 nM

Q: What about the IC50 [8] of the same molecule?
A: 7.63 nM

Q: With `Cc1nc2c(N)nc(Nc3ccccc3)nc2s1` as the molecule, how does the Ki [1] read?
A: 608 nM

Q: What does the source list for `Cc1nc2c(N)nc(NCCc3cccs3)nc2s1`?
A: IC50 [9]: 107 nM; Emax [10]: 124%; Ki [1]: 61 nM; Emax [11]: 98%; Emax [12]: 58%; IC50 [7]: 83 nM; IC50 [3]: 134 nM; IC50 [8]: 102 nM; Activity [13]: 100%; Ki [4]: 1520 nM; Ki [6]: 92 nM

Q: How did the Ki [1] turn out when `Cc1nc2c(N)nc(NCc3ccccc3)nc2s1` was run?
A: 532 nM

Q: How did the Emax [10] turn out when `COc1cccc(CNc2nc(N)c3nc(-c4ccccc4)sc3n2)c1` was run?
A: 128%

Q: What about the Ki [1] of the same molecule?
A: 42 nM

Q: And the Emax [12]?
A: 52%

Q: And the IC50 [7]?
A: 48 nM

Q: What about the IC50 [8] of the same molecule?
A: 66 nM

Q: `Nc1nc(NCCc2ccccc2)nc2sc(-c3ccccc3)nc12` was tested. Which Ki [1] did it give?
A: 406 nM

Q: And the IC50 [3]?
A: 4380 nM

Q: And the Ki [4]?
A: 2270 nM

Q: And the Ki [6]?
A: 121 nM

Q: Which results are given for `Cc1nc2c(N)nc(NCCc3ccccc3)nc2s1`?
A: Ki [1]: 78 nM; IC50 [3]: 1100 nM; Ki [4]: 548 nM; Ki [6]: 140 nM

Q: `Nc1nc(NCc2cccs2)nc2sc(-c3ccccc3)nc12` was tested. Which Emax [10] did it give?
A: 131%

Q: And the Ki [1]?
A: 28 nM

Q: What about the Emax [12] of the same molecule?
A: 64%

Q: What about the IC50 [7] of the same molecule?
A: 36 nM

Q: What about the IC50 [8] of the same molecule?
A: 43 nM

Q: `COc1cccc(CNc2nc(N)c3nc(-c4cnccn4)sc3n2)c1` was tested. Which Ki [1] did it give?
A: 973 nM

Q: For `COc1ccccc1CNc1nc(N)c2nc(-c3cnccn3)sc2n1`, which Ki [1] is on record?
A: 79 nM

Q: With `Nc1nc(NCc2cccs2)nc2sc(-c3cnccn3)nc12` as the molecule, how does the Ki [1] read?
A: 219 nM
